The record followed here is ChEMBL document CHEMBL4840315, “Δ9-cis-Tetrahydrocannabinol: Natural Occurrence, Chirality, and Pharmacology” (J Nat Prod, 2021).

Active and inactive are the calls of the source.

Test [1] has as its system Mus musculus. Briefly: In vivo agonist activity at CB1R in BALB/c mouse assessed as induction of hypothermia at 50 mg/kg, ip measured after 1 hr by rectal measurement method. It counts as functional, organism-based. Summed up:
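Male BALB/c mice (8–10 weeks) given compound in pure DMSO intraperitoneally, 5–8 mice per group. Rectal temperature taken by thermocouple probe before dosing and 1 h after. Change is expressed as basal minus post-injection temperature. Groups compared with vehicle by Kruskal–Wallis then Mann–Whitney.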

Test [2] addresses T1, Lysophosphatidylserine lipase ABHD12 (Homo sapiens, UniProt Q8N2K0).
T1 sequence (Q8N2K0 whole entry): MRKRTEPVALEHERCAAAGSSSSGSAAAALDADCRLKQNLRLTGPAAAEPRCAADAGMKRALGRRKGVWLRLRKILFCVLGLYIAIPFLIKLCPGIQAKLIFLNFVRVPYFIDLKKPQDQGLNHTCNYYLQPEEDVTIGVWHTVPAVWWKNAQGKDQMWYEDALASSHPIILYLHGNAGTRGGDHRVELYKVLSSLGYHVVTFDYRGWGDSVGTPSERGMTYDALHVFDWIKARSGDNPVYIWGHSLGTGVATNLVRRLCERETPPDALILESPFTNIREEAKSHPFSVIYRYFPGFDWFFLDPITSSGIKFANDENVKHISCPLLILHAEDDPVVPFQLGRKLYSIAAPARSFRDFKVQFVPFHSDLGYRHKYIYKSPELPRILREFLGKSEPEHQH
Briefly: Inhibition of human ABHD12 transfected in HEK293 cells using 2-OG as substrate preincubated for 30 mins followed by substrate addition measured after 5 mins by liquid scintillation spectroscopy. The class given is cell-based. Summed up: (§1)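 Homogenate (40 μg) of HEK-293 cells stably expressing hABHD6 or hABHD12, in […], 0.1% BSA, pH 7.6. Compound preincubated 30 min at 37 °C, then 10 μM 2-OG for 5 min at 37 °C. Tritium counted in aqueous phase; non-transfected HEK293 hydrolysis subtracted. Positive controls: WWL70 10 μM (ABHD6), THL 20 μM (ABHD12). At least two experiments in triplicate, mean ± SD.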

Test [3] has as its target T2, Monoglyceride lipase (Homo sapiens, UniProt Q99685).
T2 sequence (Q99685 whole entry): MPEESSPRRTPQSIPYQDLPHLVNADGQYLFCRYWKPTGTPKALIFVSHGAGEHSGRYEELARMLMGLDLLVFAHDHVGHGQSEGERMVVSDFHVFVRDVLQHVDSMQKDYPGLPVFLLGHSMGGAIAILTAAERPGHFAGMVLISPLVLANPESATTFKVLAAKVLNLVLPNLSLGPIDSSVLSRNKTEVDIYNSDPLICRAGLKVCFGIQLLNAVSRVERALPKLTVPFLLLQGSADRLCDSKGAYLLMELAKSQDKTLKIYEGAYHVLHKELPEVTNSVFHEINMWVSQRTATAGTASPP
Nature of the test: Inhibition of MAGL (unknown origin) in human U-937 cells using [ethanolamine-1-3H]AEA as substrate preincubated for 30 mins followed by substrate addition measured after 15 mins by liquid scintillation spectroscopy. It counts as cell-based.

In test [4] the test system is Mus musculus. Briefly: In vivo agonist activity at CB1R in BALB/c mouse assessed as catalepsy like behaviour at 50 mg/kg, ip measured after 1 hr by bar test. It counts as functional, organism-based. Summed up: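 Male BALB/c mice (8–10 weeks) given compound in pure DMSO intraperitoneally, 5–8 mice per group. Bar test at 1 h: forelimbs placed on a 4 cm high bar. End-point is both front limbs removed or held over 120 s. Three trials per mouse. Groups compared with vehicle by Kruskal–Wallis then Mann–Whitney.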

In test [5] the test system is Mus musculus. Nature of the test: In vivo agonist activity at CB1R in BALB/c mouse assessed as induction of analgesia at 50 mg/kg, ip measured after 1 hr by hot plate test. The class given is functional, organism-based. Summed up: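 Male BALB/c mice (8–10 weeks) given compound in pure DMSO intraperitoneally, 5–8 mice per group. Hot plate at 54–56 °C inside a Plexiglas cylinder, 1 h post-dose. Read-out is latency to first nociceptive response (paw lick or foot shake). Groups compared with vehicle by Kruskal–Wallis then Mann–Whitney.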

The target of test [6] is T3, Monoacylglycerol lipase ABHD6 (Homo sapiens, UniProt Q9BV23).
T3 sequence (Q9BV23 whole entry): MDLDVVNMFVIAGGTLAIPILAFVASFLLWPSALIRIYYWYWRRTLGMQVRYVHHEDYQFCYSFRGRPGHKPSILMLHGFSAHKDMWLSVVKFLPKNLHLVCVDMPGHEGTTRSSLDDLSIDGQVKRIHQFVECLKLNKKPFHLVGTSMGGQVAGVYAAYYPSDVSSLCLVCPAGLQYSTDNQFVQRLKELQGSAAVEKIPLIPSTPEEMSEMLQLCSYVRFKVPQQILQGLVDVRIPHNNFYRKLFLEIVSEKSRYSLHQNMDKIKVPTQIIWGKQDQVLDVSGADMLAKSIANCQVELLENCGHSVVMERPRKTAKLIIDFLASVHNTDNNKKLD
Nature of the test: Inhibition of human ABHD6 transfected in HEK293 cells using 2-OG as substrate preincubated for 30 mins followed by substrate addition measured after 5 mins by liquid scintillation spectroscopy. The class given is cell-based. Summed up: as §1

Test [7] concerns the target T4, Fatty-acid amide hydrolase 1 (Homo sapiens, UniProt O00519).
T4 sequence (O00519 whole entry): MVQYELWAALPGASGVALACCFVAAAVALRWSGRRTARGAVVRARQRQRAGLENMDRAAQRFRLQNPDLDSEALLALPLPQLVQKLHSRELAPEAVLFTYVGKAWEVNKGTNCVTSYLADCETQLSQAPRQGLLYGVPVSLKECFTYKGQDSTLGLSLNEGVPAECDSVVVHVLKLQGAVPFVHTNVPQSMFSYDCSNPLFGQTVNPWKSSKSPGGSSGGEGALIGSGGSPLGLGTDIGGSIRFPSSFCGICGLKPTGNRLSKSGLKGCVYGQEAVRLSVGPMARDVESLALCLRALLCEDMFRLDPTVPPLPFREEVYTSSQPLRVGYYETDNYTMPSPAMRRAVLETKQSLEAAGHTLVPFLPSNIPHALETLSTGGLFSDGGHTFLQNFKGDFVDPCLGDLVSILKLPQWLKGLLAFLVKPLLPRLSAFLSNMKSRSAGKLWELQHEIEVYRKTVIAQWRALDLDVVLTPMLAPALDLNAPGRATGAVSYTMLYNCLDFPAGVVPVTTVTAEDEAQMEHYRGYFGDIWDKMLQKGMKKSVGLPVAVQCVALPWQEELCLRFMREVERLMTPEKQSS
Nature of the test: Inhibition of FAAH (unknown origin) in human U-937 cells using [ethanolamine-1-3H]AEA as substrate preincubated for 30 mins followed by substrate addition measured after 15 mins by liquid scintillation spectroscopy. The class given is cell-based. Summed up:
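U937 cell homogenate (100 μg) in 10 mM Tris-HCl, 1 mM EDTA, 0.1% fatty-acid-free BSA, pH 8. Compound preincubated 30 min at 37 °C, then 100 nM AEA with 1 nM [ethanolamine-1-3H]AEA tracer added for 15 min at 37 °C. Stopped with cold CHCl3/MeOH (1:1); tritium counted in aqueous phase.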

The test system of test [8] is Mus musculus. Briefly: In vivo agonist activity at CB1R in BALB/c mouse assessed as induction of hypolocomotion at 50 mg/kg, ip measured after 1 hr by rotarod test. It counts as functional, organism-based. Summed up: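 Male BALB/c mice (8–10 weeks) given compound in pure DMSO intraperitoneally, 5–8 mice per group. Rotarod at 6 rpm, 1 h post-dose. Read-out is latency to fall, cutoff 120 s, over three trials. Groups compared with vehicle by Kruskal–Wallis then Mann–Whitney.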
For orientation: In the rotarod test animals must keep their balance on a rotating rod.

For `CCCCCc1cc(O)c2c(c1)OC(C)(C)[C@H]1CCC(C)=C[C@@H]21`, the result in test [1], in test [4], in test [5] and in test [8] was Active. The IC50 (as a rule, the midpoint of a concentration-inhibition curve) was 14.1 µM in test [2], greater than 100 µM in test [3], 39.8 µM in test [6] and 36.3 µM in test [7].

With `CCCCCc1cc(O)c2c(c1)OC(C)(C)[C@@H]1CCC(C)=C[C@H]21`, the half-inhibitory concentration (IC50) in test [2] was 28.8 µM; in test [3] it was greater than 100 µM; in test [6], 35.1 µM; in test [7], greater than 80 µM.

Regarding `CCCCCc1cc(O)c2c(c1)OC(C)(C)[C@@H]1CCC(C)=C[C@@H]21` [DRONABINOL], the outcome in test [1], in test [4], in test [5] and in test [8] was Active. For the same compound, the IC50 in test [2] was 11.6 µM; in test [3], greater than 100 µM; in test [6], 48.2 µM; in test [7] it was 43.6 µM.
